# Measured values taken from ChEMBL document CHEMBL5335768, “Expanding the knowledge around antitubercular 5-(2-aminothiazol-4-yl)isoxazole-3-carboxamides: Hit-to-lead optimization and release of a novel antitubercular chemotype via scaffold derivatization” (Eur J Med Chem, 2023).
# Active and inactive are the calls of the source. The rule behind the calls is not given here.
# Columns and labels:
# Mycobacterium marinum [1] = assay: Antitubercular activity against Mycobacterium marinum ATCC BAA-535 assessed as inhibition of bacterial growth measured after 3 weeks by broth microdilution method; format: functional; settings: ATCC BAA-535, 504 h
# [2] = Cytotoxicity against human THP-1 cells assessed as reduction in cell viability measured after 72 hrs by MTT assay; format: toxicity, cell-based
# In short: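 THP-1 monocytes were differentiated to macrophages with PMA 100 ng/mL for 72 h. They were then exposed to compounds at 1, 10, 50 and 100 μM for 72 h, each tested twice. MTT at 1 mg/mL in RPMI with 5% FBS was added for 2 h at 37 °C; formazan was dissolved in DMSO and read at 570 nm. Viability is given as % of control; IC50 from non-linear regression.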
# Mycobacterium avium = assay: Antitubercular activity against Mycobacterium avium 11 assessed as inhibition of bacterial growth upto 100 uM measured after 4 days by broth microdilution method; format: functional, organism-based; settings: time 4.0 day
# In short: (§1)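 Twofold serial dilutions inoculated at OD600 0.05; incubated at 37 °C, shaking at 110 rpm, for 3 days (M. abscessus Bamboo) or 4 days (M. avium 11). […] Clarithromycin positive control; data representative of two independent replicates.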
# [3] = tested on: Mycobacteroides abscessus; assay: Antitubercular activity against Mycobacterium abscessus Bamboo assessed as inhibition of bacterial growth upto 100 uM measured after 3 days by broth microdilution method; format: functional, organism-based; settings: time 3.0 day; in short: as §1
# [4] = tested on: Mycobacterium tuberculosis; assay: Antitubercular activity against Mycobacterium tuberculosis H37Rv assessed as inhibition of bacterial growth incubated for 7 days by REMA method; format: functional
# [5] = Half life in human liver microsomes at 1 uM preincubated with NADP+ for 5 mins prior to compound addition by HPLC-MRM-MS analysis; format: ADME, Microsome
# In short: (§2)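 Pooled HLM at 1 mg/mL protein in 100 mM PBS pH 7.4 with an NADPH-regenerating mix: G6P 10 mM, NADP+ 2 mM, MgCl2 5 mM, G6PDH 1.5 U/mL (stock concentrations). Pre-incubated 5 min at 37 °C, then compound added to 1 μM final (1% DMSO).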
# [6] = Metabolic stability of the compound in human liver microsomes assessed as parent residual fraction at 1 uM preincubated with NADP+ for 5 mins prior to compound addition by HPCLC-MRM-MS analysis; format: ADME, Microsome; settings: read-out: Stability; in short: as §2
# Mycobacterium marinum [7] = settings: ATCC BAA-535, time 3.0 weeks
# [8] = Mycobacterium tuberculosis, H37Rv, 168 h, time 7 day, read-out: MIC90
SMILES,IC50 at 72 h [2] [µg/mL],Activity (Mycobacterium avium),Activity [3],"MIC90 [4, 8] [µg/mL]",further results
Cc1ccc(Nc2nc(-c3cc(C(=O)Nc4cccc(C)n4)no3)cs2)cc1,66.8,,,,MIC90 (Mycobacterium marinum [1]): 1 µg/mL
Cc1ccc(Nc2nc(-c3cc(C(=O)Nc4ccccc4C)no3)cs2)cc1,63.7,inactive,inactive,1,
Cc1ccc(Nc2nc(-c3cc(C(=O)Nc4cccc(O)c4)no3)cs2)cc1,48.7,inactive,inactive,0.5,
O=C(Nc1ccccc1)c1cc(-c2csc(Nc3ccc(Cl)cc3)n2)on1,> 100,,,1.25,MIC90 (Mycobacterium marinum [1]): 2 µg/mL; t1/2 [5]: 59 min
Cc1ccc(Nc2nc(-c3cc(C(=O)Nc4ccsc4)no3)cs2)cc1,> 100,,,1,MIC90 (Mycobacterium marinum [1]): 1 µg/mL
Cc1ccc(Nc2nc(-c3cc(C(=O)Nc4cccc(F)c4)no3)cs2)cc1,,inactive,inactive,2.5,
O=C(Nc1ccccc1)c1cc(-c2csc(Nc3ccc(C(F)(F)F)cc3)n2)on1,,,,> 20,remaining at 1 µM [6]: 71%
Cc1ccc(Nc2nc(-c3cc(C(=O)Nc4ccc(F)cc4)no3)cs2)cc1,46.8,inactive,inactive,1,
Cc1ccc(Nc2nc(-c3cc(C(=O)Nc4ccncc4)no3)cs2)cc1,29.9,inactive,inactive,1,
Cc1ccc(Nc2nc(-c3cc(C(=O)Nc4ccc(O)cc4)no3)cs2)cc1,79.1,inactive,inactive,0.5,MIC90 (Mycobacterium marinum [1]): 1 µg/mL
Nc1nc(-c2cc(C(=O)Nc3ccccc3)no2)cs1,,,,> 20,remaining at 1 µM [6]: 97%
Cc1ccc(Nc2nc(-c3cc(C(=O)Nc4ccc(O)cc4)no3)cs2)cc1O,,,,5,t1/2 [5]: 19 min
Nc1nc(-c2cc(C(=O)Nc3ccccn3)no2)cs1,,,,> 20,remaining at 1 µM [6]: 96%
O=C(Nc1ccccc1)c1cc(-c2csc(Nc3cc(Cl)c(Cl)c(Cl)c3)n2)on1,,,,> 20,remaining at 1 µM [6]: 101%
O=C(Nc1ccccn1)c1cc(-c2csc(Nc3ccc(C(F)(F)F)cc3)n2)on1,,,,> 20,remaining at 1 µM [6]: 85%
Cc1ccc(Nc2nc(-c3cc(C(=O)Nc4ccccn4)no3)cs2)cc1O,> 100,inactive,inactive,5,
Cc1cc(C)cc(Nc2nc(-c3cc(C(=O)Nc4ccccc4)no3)cs2)c1,70.9,inactive,inactive,1,
O=C(Nc1ccccn1)c1cc(-c2csc(Nc3cc(Cl)c(Cl)c(Cl)c3)n2)on1,,,,> 20,remaining at 1 µM [6]: 102%
O=C(Nc1ccccc1)c1cc(-c2csc(Nc3cccc(O)c3)n2)on1,,,,5,t1/2 [5]: 34 min
O=C(Nc1ccccn1)c1cc(C(=O)Nc2nc3ccccc3s2)on1,,,,,MIC90 (Mycobacterium marinum [7]): inactive; MIC90 ([4]; time 7.0 day): inactive
Cc1ccc2nc(NC(=O)c3cc(C(=O)Nc4ccc(O)cc4)no3)sc2c1,,,,,MIC90 (Mycobacterium marinum [7]): inactive; MIC90 ([4]; time 7.0 day): inactive
Cc1ccc(Nc2nc(-c3cc(C(=O)Nc4ccccc4)no3)co2)cc1,> 100,inactive,inactive,1,
Cc1cccc(NC(=O)c2cc(C(=O)Nc3nc4ccc(C)cc4s3)on2)c1,,,,,MIC90 (Mycobacterium marinum [7]): inactive; MIC90 ([4]; time 7.0 day): inactive
Cc1ccc2nc(NC(=O)c3cc(C(=O)Nc4ccccc4)no3)sc2c1,,,,,MIC90 (Mycobacterium marinum [7]): inactive; MIC90 ([4]; time 7.0 day): inactive
Cc1ccc(Nc2nc(-c3cc(C(=O)Nc4cccc(C)c4)no3)cs2)cc1,10.7,inactive,inactive,0.5,
